Active and inactive are the calls of the source. The calls are words filed in the database; no cut-off is given here.

For data set [1], the system named is Human T-cell leukemia virus type I. The data set can be described thus: Inhibition of HTLV-1 integrase strand transfer activity at 2 uM. In a few lines:
(§1)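 Recombinant HTLV-1 integrase, expressed in E. coli BL21(DE3) and Ni-NTA purified. Donor was a 3′-recessed double-strand 54-bp HTLV-1 3′ LTR with synthetic target DNA, 1 pmol each oligonucleotide. Buffer: 25 mM HEPES pH 7.4, 10 mM β-mercaptoethanol, 10% glycerol, 7.5 mM MnCl₂. Incubated 60 min at 37°C. Products quantified by fluorescent PCR peak intensity, in triplicate; approximate IC50 by linear regression.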

Data set [2] shares this test system. In words: Inhibition of HTLV-1 integrase strand transfer activity at 5 uM. The gist of the method:
as §1

Data set [3] has the same test system. The data set can be described thus: Inhibition of HTLV-1 integrase strand transfer activity at 10 uM. The gist of the method:
as §1

A short description of data set [4]: Inhibition of HTLV-1 integrase strand transfer activity. Further details: species or system Human T-cell leukemia virus type I. The gist of the method:
as §1

Data set [5] concerns PBMC. The data set can be described thus: Growth inhibition of human PBMC cells cocultured with irradiated HTLV-1 positive MT2 cells at 50 uM after 7 days. It counts as functional, cell-based. In a few lines:
(§2)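 PBMCs from HTLV-1-seronegative donors (Ficoll separation) were cocultured 5:1 with 60 Gy-irradiated HTLV-1-positive MT2 cells in RPMI 1640 with 100 U/ml IL-2. Compounds in DMSO were added at onset at final 0, 50, 100 or 250 μM, then at half the initial concentration on days 4, 7 and 10. Cells were counted on days 7, 14 and 21.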

For data set [6], the system named is PBMC. The data set can be described thus: Growth inhibition of human PBMC cells cocultured with irradiated HTLV-1 positive MT2 cells at 100 uM after 7 days. It counts as functional, cell-based. The gist of the method: as §2
Data set [7] relates to PBMC. In words: Growth inhibition of human PBMC cells cocultured with irradiated HTLV-1 positive MT2 cells at 250 uM after 7 days. It counts as functional, cell-based. The gist of the method: as §2
Data set [8] has as its system PBMC. In words: Growth inhibition of human PBMC cells cocultured with irradiated HTLV-1 positive MT2 cells at 50 uM after 14 days. The data set is classed as functional, cell-based. In a few lines:
as §2

The test system of data set [9] is PBMC. In words: Growth inhibition of human PBMC cells cocultured with irradiated HTLV-1 positive MT2 cells at 100 uM after 14 days. The data set is classed as functional, cell-based. The gist of the method: as §2
Data set [10] deals with PBMC. In words: Growth inhibition of human PBMC cells cocultured with irradiated HTLV-1 positive MT2 cells at 250 uM after 14 days. It counts as functional, cell-based. The gist of the method:
as §2

Data set [11] relates to PBMC. In words: Growth inhibition of human PBMC cells cocultured with irradiated HTLV-1 positive MT2 cells at 50 uM after 21 days. The data set is classed as functional, cell-based. The gist of the method: as §2
Data set [12] relates to PBMC. In words: Growth inhibition of human PBMC cells cocultured with irradiated HTLV-1 positive MT2 cells at 100 uM after 21 days. It counts as functional, cell-based. In a few lines: as §2
Data set [13] relates to PBMC. In words: Growth inhibition of human PBMC cells cocultured with irradiated HTLV-1 positive MT2 cells at 250 uM after 21 days. The data set is classed as functional, cell-based. The gist of the method:
as §2

Data set [14] concerns Human T-cell leukemia virus type I. In words: Antiviral activity against HTLV-1 infected in PBMC cells cocultured with irradiated HTLV-1 positive MT2 cells assessed as decrease in […] load by RT-PCR. It counts as functional, organism-based. The gist of the method: (§3)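 Donor PBMCs were cocultured 5:1 with 60 Gy-irradiated MT2 cells plus IL-2, with compound (DMSO) at 0, 50 or 100 μM, redosed at half concentration on days 4, 7 and 10. DNA was extracted on day 7. Real-time quantitative PCR for tax with albumin normalization used 250 ng DNA per reaction, in triplicate. The untreated load was set to 100 units.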

Data set [15] shares this test system. In words: Antiviral activity against HTLV-1 infected in PBMC cells cocultured with irradiated HTLV-1 positive MT2 cells assessed as decrease in […] load at 50 uM after 7 days by RT-PCR. It counts as functional, organism-based. The gist of the method: as §3
Data set [16] shares this test system. In words: Antiviral activity against HTLV-1 infected in PBMC cells cocultured with irradiated HTLV-1 positive MT2 cells assessed as decrease in […] load 100 uM after 7 days by RT-PCR. The data set is classed as functional, organism-based. The gist of the method:
as §3

A short description of data set [17]: Cytotoxic activity against human PBMC cells. The data set is classed as cell-based. In a few lines: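 Fresh uninfected PBMCs were cultured with various inhibitor concentrations, including 250, 500 and 1,000 μM, in three experiments per concentration. Cell viability was measured to derive CC50.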
Data set [18] deals with PBMC. In words: Inhibition of HTLV-1 integrase strand transfer activity in PBMC cells at 100 uM measured on day 21. The data set is classed as cell-based. To be noted: Human T-cell leukemia virus type I.
For data set [19], the system named is PBMC. In words: Inhibition of HTLV-1 integrase strand transfer activity in PBMC cells at 50 uM measured on day 21. It counts as cell-based. As to conditions: Human T-cell leukemia virus type I.

For orientation: IC50 means the concentration at which inhibition is half-maximal. A high value points to lower potency. With `COc1cc(/C=C/c2ccc3ccc(C(=O)O)c(O)c3n2)cc(OC)c1O`, the inhibition result (in data set [1]; in data set [2]; in data set [3]; with PBMC [5]; with PBMC [6]; with PBMC [7]) was “Active” throughout. The inhibition entry in the data set on PBMC [8], with PBMC [9], with PBMC [10], in the data set with PBMC [11], in the data set on PBMC [12] and with PBMC [13] was “Active” each time. Also, it took 7.2 µM to reach half-maximal inhibition in data set [4] (IC50).

As to `COc1cc(/C=C/c2ccc3ccc(C(=O)O)c(O)c3n2)cc(O)c1O`, the inhibition result (in data set [1]; in [2]; in [3]; in the data set on PBMC [5]; in the data set with PBMC [6]; in the data set on PBMC [7]) was “Active” throughout. Further, the inhibition result in the data set on PBMC [8], in the data set with PBMC [9], in the data set with PBMC [10], in the data set with PBMC [11], with PBMC [12] and with PBMC [13] was “Active” each time. In data set [4], this compound registered an IC50 of 5.2 µM.

For `O=C(O)c1ccc2ccc(/C=C/c3ccc(O)c(O)c3)nc2c1O`, the inhibition result in the data set with PBMC [5], in the data set on PBMC [6], in the data set on PBMC [7], with PBMC [8], in the data set on PBMC [9] and with PBMC [10] was “Active” each time. Moreover, the inhibition entry with PBMC [11], in the data set with PBMC [12] and in the data set with PBMC [13] was “Active” in each case. The result in data set [14], in data set [15] and in [16] was Active.

Usually CC50 stands for the concentration at which the toxic effect on the cells reaches its halfway point. In data set [17], `O=C(O)C(=O)CC(=O)c1cccn1Cc1ccc(F)cc1` had a cytotoxic concentration (CC50) of 520 µM. Further, the inhibition entry in the data set with PBMC [5], with PBMC [6], with PBMC [7], with PBMC [8], in the data set with PBMC [9] and in the data set with PBMC [10] was “Active” in each case. The inhibition entry with PBMC [11], with PBMC [12], with PBMC [13], with PBMC [18] and in the data set on PBMC [19] was “Active” throughout.

As for `O=C(O)C(=O)CC(=O)c1cccc(Cc2ccccc2)c1`, the half-maximal cytotoxic concentration (CC50) in data set [17] was determined as 220 µM. Moreover, the inhibition entry in the data set on PBMC [5], with PBMC [6], in the data set with PBMC [7], in the data set on PBMC [8], in the data set on PBMC [9] and in the data set with PBMC [10] was “Active” throughout. The inhibition entry in the data set on PBMC [11], with PBMC [12] and in the data set with PBMC [13] was “Active” throughout. Besides, the outcome in data set [14], in data set [15] and in data set [16] was Active.

In [17], `O=C(O)c1ccc2ccc(/C=C/c3cc(O)c(O)c(O)c3)nc2c1O` showed a half-maximal cytotoxic concentration (CC50) of 10.7 µM.

Source of the values: ChEMBL document CHEMBL1629544, “Inhibitors of strand transfer that prevent integration and inhibit human T-cell leukemia virus type 1 early replication” (Antimicrob Agents Chemother, 2008).
